The labels stand for the following.
B1: Osa-1-4 twister ribozyme (parent)
chain: CCGCCUAACACUGCCAAUGCCGGUCCCAAGCCCGGAUAAAAGUGGAGGGGGCGG

The data set covers variants of B1. As to the kind of experiment: self-cleavage, relative activity (ratio to wild type); higher = more cleavage; co-transcriptional. An outline of the steps:
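For each read, cleavage status was taken from whether upstream sequence was present. The reads came from an Oryza sativa twister ribozyme of 54 nucleotides, whose DNA template was synthesised with 97 % wild-type base and 1 % of each other base at the 48 positions downstream of the cleavage site. The template was transcribed in vitro at 37 °C for 2 h with co-transcriptional self-cleavage, and the RNA was reverse-transcribed using a template-switching oligonucleotide, PCR-amplified and deep-sequenced. Relative activity is the fraction cleaved normalised to wild type.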
For the variant CCGCCUAACUCUGCCAAUGCCGGUCCCAAGCCCGGAUAAAAGUGCAGGGGGCGG, the self-cleavage turned out to be 0.02.

As for CCGCCUAACAAUGCCAAUGCUGGUCCCAAGCCCGGAUAAAAGUGGAGGGGGCGG, the self-cleavage was 0.71.

Take CCGCCUAACAAUGCCAAUGCAGGUCCCAAGCCCGGAUAAAAGUGGAGGGGGCGG: the self-cleavage is 0.14.

For the variant CCGCCUAACAAUGCCAAUGCGGGUCCCAAGCCCGGAUAAAAGUGGAGGGGGCGG, the self-cleavage was found to be 0.07.

For CCGCCUAACUCUGCCAAUGCCGGUCCCAAGCCCGGAUAAAAAUGGAGGGGGCGG, the self-cleavage amounted to 0.04.

With CCGCCUAACUCUGCCAAUGCCGGUCCCAAGCCCGGAUAAAACUGGAGGGGGCGG, the self-cleavage worked out at 0.04.

In the case of CCGCCUAACUCUGCCAAUGCCGGUCCCAAGCCCGGAUAAAAUUGGAGGGGGCGG, the self-cleavage was determined as 0.02.

Take CCGCCUAACAAUGGCAAUGCCGGUCCCAAGCCCGGAUAAAAGUGGAGGGGGCGG: the self-cleavage amounted to 0.1.

On to CCGCCUAACAAUGUCAAUGCCGGUCCCAAGCCCGGAUAAAAGUGGAGGGGGCGG, for which the self-cleavage turned out to be 0.15.

On to CCGCCUAACAAUGACAAUGCCGGUCCCAAGCCCGGAUAAAAGUGGAGGGGGCGG, for which the self-cleavage was determined as 0.07.

As to CCGCCUAACUCUGCCAAUGCCGGUCCCAAGCCCGGAGAAAAGUGGAGGGGGCGG, the self-cleavage came out at 0.04.

With CCGCCUAACUCUGCCAAUGCCGGUCCCAAGCCCGGACAAAAGUGGAGGGGGCGG, the self-cleavage stood at 0.05.

On to CCGCCUAACUCUGCCAAUGCCGGUCCCAAGCCCGGAAAAAAGUGGAGGGGGCGG, for which the self-cleavage turned out to be 0.04.

With CCGCCUAACUCUGCCAAUGCCGGUCCCAAGUCCGGAUAAAAGUGGAGGGGGCGG, the self-cleavage is 0.05.

For the variant CCGCCUAACUCUGCCAAUGCCGAUCCCAAGCCCGGAUAAAAGUGGAGGGGGCGG, the self-cleavage is 0.03.

With CCGCCUAACUCUGCCAAUGCCGCUCCCAAGCCCGGAUAAAAGUGGAGGGGGCGG, the self-cleavage came to 0.02.

With CCGCCUAACUCUGCCAAUGCCGUUCCCAAGCCCGGAUAAAAGUGGAGGGGGCGG, the self-cleavage was 0.01.

As to CCGCCUAACUCUCCCAAUGCCGGUCCCAAGCCCGGAUAAAAGUGGAGGGGGCGG, the self-cleavage came to 0.01.

Regarding CCGCCUAACUCUUCCAAUGCCGGUCCCAAGCCCGGAUAAAAGUGGAGGGGGCGG, the self-cleavage came to 0.

For CCGCCUAACUCUACCAAUGCCGGUCCCAAGCCCGGAUAAAAGUGGAGGGGGCGG, the self-cleavage turned out to be 0.01.

As for CCGCCUAACUCUGCCAAUGCCGGUCCCAAGCCCGCAUAAAAGUGGAGGGGGCGG, the self-cleavage was 0.03.

Regarding CCGCCUAACUCUGCCAAUGCCGGUCCCAAGCCCGUAUAAAAGUGGAGGGGGCGG, the self-cleavage was 0.04.

Take CCGCCUAACUCUGCCAAUGCCGGUCCCAAGCCCGAAUAAAAGUGGAGGGGGCGG: the self-cleavage is 0.06.

For the variant CCGCCUAACUCUGCCAAUGCCGGUCCCAAGCCCGGAUAAAAGUGGAGGAGGCGG, the self-cleavage was 0.04.

Consider CCGCCUAACUCUGCCAAUGCCGGUCCCAAGCCCGGAUAAAAGUGGAGGCGGCGG, for which the self-cleavage was determined as 0.01.

Turning to CCGCCUAACUCUGCCAAUGCCGGUCCCAAGCCCGGAUAAAAGUGGAGGUGGCGG, the self-cleavage was determined as 0.02.

Turning to CCGCCUAACUCUGCCAAUGCCGGUCCCAAGCCCUGAUAAAAGUGGAGGGGGCGG, the self-cleavage was determined as 0.03.

In the case of CCGCCUAACUCUGCCAAUGCCGGUCCCAAGCCCAGAUAAAAGUGGAGGGGGCGG, the self-cleavage was 0.05.

As to CCGCCUAACUCUGCCAAUGCCGGUCCCAAGCCCCGAUAAAAGUGGAGGGGGCGG, the self-cleavage turned out to be 0.03.

For CCGCCUAACUCUGCCAAUGCCGGUCCCAAGCCCGGAUAAAAGUCGAGGGGGCGG, the self-cleavage stood at 0.09.

As to CCGCCUAACUCUGCCAAUGCCGGUCCCAAGCCCGGAUAAAAGUUGAGGGGGCGG, the self-cleavage amounted to 0.08.

With CCGCCUAACUCUGCCAAUGCCGGUCCCAAGCCCGGAUAAAAGUAGAGGGGGCGG, the self-cleavage came to 0.03.

Regarding CCGCCUAAUAAUGCCAAUGCCGGUCCCAAGCCCGGAUAAAAGUGGAGGGGGCGG, the self-cleavage turned out to be 0.4.

With CCGCCUAAAAAUGCCAAUGCCGGUCCCAAGCCCGGAUAAAAGUGGAGGGGGCGG, the self-cleavage is 0.33.

CCGCCUAAGAAUGCCAAUGCCGGUCCCAAGCCCGGAUAAAAGUGGAGGGGGCGG: the self-cleavage is 0.19.

On to CCGCCUAACUCUGCCAAUGCCGGUCCCAAGCCCGGAUAAAAGGGGAGGGGGCGG, for which the self-cleavage is 0.59.

Turning to CCGCCUAACUCUGCCAAUGCCGGUCCCAAGCCCGGAUAAAAGCGGAGGGGGCGG, the self-cleavage is 0.03.

As for CCGCCUAACUCUGCCAAUGCCGGUCCCAAGCCCGGAUAAAAGAGGAGGGGGCGG, the self-cleavage worked out at 0.79.

In the case of CCGCCUAACUCUGCCAAUGCCGGUCCCAAUCCCGGAUAAAAGUGGAGGGGGCGG, the self-cleavage came to 0.01.

In the case of CCGCCUAACUCUGCCAAUGCCGGUCCCAAACCCGGAUAAAAGUGGAGGGGGCGG, the self-cleavage was 0.01.

For CCGCCUAACUCUGCCAAUGCCGGUCCCAACCCCGGAUAAAAGUGGAGGGGGCGG, the self-cleavage was 0.01.

Take CCGCCUAACUCUGCCAAUACCGGUCCCAAGCCCGGAUAAAAGUGGAGGGGGCGG: the self-cleavage is 0.05.

For the variant CCGCCUAACUCUGCCAAUCCCGGUCCCAAGCCCGGAUAAAAGUGGAGGGGGCGG, the self-cleavage was found to be 0.01.

Regarding CCGCCUAACUCUGCCAAUUCCGGUCCCAAGCCCGGAUAAAAGUGGAGGGGGCGG, the self-cleavage is 0.02.

For the variant CCGCCUAACAAUGCCAAUGCCGGUCGCAAGCCCGGAUAAAAGUGGAGGGGGCGG, the self-cleavage came out at 0.06.

On to CCGCCUAACAAUGCCAAUGCCGGUCACAAGCCCGGAUAAAAGUGGAGGGGGCGG, for which the self-cleavage is 0.06.

CCGCCUAACUCUGCCAAUGCCGGUCCCAAGCCCGGAUAAAAGUGGAGCGGGCGG: the self-cleavage worked out at 0.01.

Take CCGCCUAACUCUGCCAAUGCCGGUCCCAAGCCCGGAUAAAAGUGGAGUGGGCGG: the self-cleavage was found to be 0.01.

Regarding CCGCCUAACUCUGCCAAUGCCGGUCCCAAGCCCGGAUAAAAGUGGAGAGGGCGG, the self-cleavage was 0.02.
